ChEMBL document CHEMBL2034936, “Discovery and extensive in vitro evaluations of NK-HDAC-1: a chiral histone deacetylase inhibitor as a promising lead” (J Med Chem, 2012)
Calls of active or inactive are those of the source. No cut-off for these calls is given here.

Columns and labels:
SF-539 = test: cells; type: functional; details: Homo sapiens, SF-539, 72 h
SNB-75 = test: Growth inhibition of human SNB75 cells after 72 hrs by MTS assay; type: functional; details: SNB-75, 72 h
BT-549 = test: cells; type: functional; details: Homo sapiens, BT-549, 72 h
Histone deacetylase = test: Inhibition of HDAC in human HeLa cell nuclear extracts using Ac-Arg-Gly-Lys(Ac)-AMC substrate by fluorimetry; type: protein assay
DU-145 = test: cells; type: functional; details: Homo sapiens, DU-145, 72 h
[1] = molecular target: T1, Histone deacetylase (Homo sapiens) (UniProt Q13547+O15379+Q9UBN7+Q92769+Q9UQL6+Q8WUI4+Q9BY41+Q96DB2+P56524+Q9UKV0+Q969S8); test: Inhibition of HDAC in human MDA-MB-231 cells assessed as stimulation of histone H3 acetylation at 0.1 uM incubated for 24 hrs by Western blot; type: cell-based
Summary of the method: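 MDA-MB-231 cells in 35-mm dishes, dosed 24 h at graded concentrations, then trypsinized and PBS-washed. Lysed in RIPA (50 mM Tris-HCl pH 7.5, protease and phosphatase inhibitors) for 30 min at 4 °C, then cleared at 12,000g. Lysate, 60 μg protein by BCA, run on SDS-PAGE and PVDF. Blotted with anti-acetyl-histone H3 and HRP anti-rabbit, read by ECL.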

[2] = Efflux ratio, ratio of apparent permeability from basolateral to apical side over apparent permeability from apical to basolateral side in human Caco2 cells at 10 uM; type: ADME, cell-based; details: Caco-2
Summary of the method: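 Caco-2 monolayers, test compound at 10 μM. Apparent permeability measured in both directions, apical to basolateral and basolateral to apical. Efflux ratio = P_app B to A / P_app A to B. Run by a contract lab following published methods. Mean of three independent triplicate experiments.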

[3] = molecular target: T1, Histone deacetylase (Homo sapiens); test: Inhibition of HDAC in human MDA-MB-231 cells assessed as stimulation of histone H3 acetylation at 0.5 uM by Western blot; type: cell-based; details: TDE = time-dependent effect
Summary of the method: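 Time course in MDA-MB-231 cells at 0.5 μM, sampled from 3 h up to 24 h. Lysed in RIPA (pH 7.5, protease and phosphatase inhibitors) at 4 °C, then 60 μg protein run on SDS-PAGE. Western blot with anti-acetyl-histone H3 and ECL detection.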

A498 = test: cells; type: functional; details: Homo sapiens, A498, 72 h
HCT-15 = test: cells; type: functional; details: Homo sapiens, HCT-15, 72 h
TK-10 = test: cells; type: functional; details: Homo sapiens, TK-10, 72 h
Cytochrome P450 3A4 = Cytochrome P450 3A4 (Homo sapiens, UniProt P08684); test: Inhibition of human CYP3A4; type: ADME
Cytochrome P450 3A4, sequence (P08684 whole entry): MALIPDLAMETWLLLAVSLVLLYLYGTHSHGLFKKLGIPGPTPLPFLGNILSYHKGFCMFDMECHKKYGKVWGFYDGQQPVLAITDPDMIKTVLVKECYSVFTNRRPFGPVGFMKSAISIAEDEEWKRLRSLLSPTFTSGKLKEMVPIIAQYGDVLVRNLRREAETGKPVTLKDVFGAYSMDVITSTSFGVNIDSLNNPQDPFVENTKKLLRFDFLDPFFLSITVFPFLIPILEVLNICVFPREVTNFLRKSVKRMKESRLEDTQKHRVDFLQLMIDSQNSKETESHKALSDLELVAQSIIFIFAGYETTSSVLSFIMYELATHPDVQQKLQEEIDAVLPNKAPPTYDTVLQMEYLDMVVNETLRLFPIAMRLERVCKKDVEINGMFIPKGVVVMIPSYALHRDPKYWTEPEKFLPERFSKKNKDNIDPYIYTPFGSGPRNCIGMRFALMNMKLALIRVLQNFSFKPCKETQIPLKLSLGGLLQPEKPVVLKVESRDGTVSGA

in vitro = details: human, MCF10A cells
SF-295 = test: cells; type: functional; details: Homo sapiens, SF-295, 72 h
COLO 205 = test: Growth inhibition of human COLO205 cells after 72 hrs by MTS assay; type: functional; details: COLO 205, 72 h
U-251 = test: cells; type: functional; details: Homo sapiens, U-251, 72 h
PC-3 = test: cells; type: functional; details: Homo sapiens, PC-3, 72 h
UACC-257 = test: cells; type: functional; details: Homo sapiens, UACC-257, 72 h
ACHN = test: cells; type: functional; details: Homo sapiens, 72 h
Malme-3M = test: cells; type: functional; details: Homo sapiens, 72 h
KM12 = test: cells; type: functional; details: Homo sapiens, KM12, 72 h

CC(C)[C@@H](c1nc2ccccc2o1)n1cc(/C=C/C(=O)NO)nn1
GI50 (SF-539): 240 nM | GI50 (SNB-75): 250 nM | GI50 (BT-549): 52 nM | IC50 (Histone deacetylase): 7 nM | GI50 (DU-145): 160 nM | inhibition [1]: Active | efflux ratio at 10 µM [2]: 1.15 | inhibition [3]: tde | GI50 (A498): 180 nM | GI50 (HCT-15): 470 nM | GI50 (TK-10): 44 nM | INH (Cytochrome P450 3A4): 31.9 µM | GI50 at 48 h (in vitro): 1600 nM | GI50 (SF-295): 120 nM | GI50 (COLO 205): 140 nM | GI50 (U-251): 180 nM | GI50 (PC-3): 120 nM | GI50 (UACC-257): 88 nM | GI50 (ACHN): 210 nM | GI50 (Malme-3M): 16 nM | GI50 (KM12): 230 nM
